These molecules were tested against T1, Aldo-keto reductase family 1 member B1 (Bos taurus, UniProt P16116) (assay: In vitro inhibitory activity against Aldose reductase 2 obtained from calf lenses).

Compound	IC50 [µM]
CCC(C(=O)O)n1nc(-c2ccccc2)c2c(C)onc2c1=O (configuration not stated)	75
Cc1onc2c(=O)n(CC(=O)O)nc(-c3ccccc3[N+](=O)[O-])c12	6.06
Cc1onc2c(=O)n(CCCC(=O)O)nc(-c3ccccc3)c12	20.2
Cc1onc2c(=O)n(CCCCC(=O)O)nc(-c3ccccc3)c12	28.4
Cc1onc2c(=O)n(CCC(=O)O)nc(-c3ccc(Cl)cc3)c12	34.8
CC(=O)c1c(-c2ccccc2)nn(CC(=O)O)c(=O)c1NCCc1ccccc1	93.9
Cc1nn(CCCC(=O)O)c(=O)c2noc(C)c12	65.1
O=C(O)Cn1nc(-c2ccccc2)cc(NCCc2ccccc2)c1=O	68.5
Cc1nn(CC(=O)O)c(=O)c2noc(C)c12	42
Cc1onc2c(=O)n(CC(=O)O)nc(-c3ccccc3)c12	12.7
CC(=O)c1c(-c2ccccc2)nn(CC(=O)O)c(=O)c1NCc1ccccc1	27.6

Now from value to molecule:

IC50 [µM]	Compound
4.76	Cc1onc2c(=O)n(CC(=O)O)nc(-c3ccc([N+](=O)[O-])cc3)c12
65.2	Cc1onc2c(=O)n(CCC(=O)O)nc(-c3ccccc3)c12
10.4	Cc1onc2c(=O)n(CCCC(=O)O)nc(-c3ccc(Cl)cc3)c12
36.5	CC(=O)c1c(-c2ccccc2)nn(CC(=O)O)c(=O)c1NCc1ccc(Cl)cc1
114	CCCC(C(=O)O)n1nc(-c2ccccc2)c2c(C)onc2c1=O (configuration not stated)
48.8	O=C(O)Cn1nc(-c2ccccc2)cc(NCc2ccccc2)c1=O
3.72	Cc1onc2c(=O)n(CC(=O)O)nc(-c3ccc(Cl)cc3)c12
97.9	Cc1c(-c2nc3cc(C(F)(F)F)ccc3s2)nc2c(O)n(CC(=O)O)nc(-c3ccccc3)c1-2
4.46	C[c-]1[o+]nc2c(=O)n(CC(=O)O)nc(-c3cccc([N+](=O)[O-])c3)c21
157	O=C(O)Cn1nc(-c2ccccc2)cc(NCCc2ccccn2)c1=O
37	CC(=O)c1c(-c2ccccc2)nn(CCCC(=O)O)c(=O)c1N
133	CC(=O)c1c(-c2ccccc2)nn(CC(=O)O)c(=O)c1Nc1ccc(Br)cc1
76.8	Cc1onc2c(=O)n(C(C)C(=O)O)nc(-c3ccccc3)c12 (configuration not stated)

What follows are molecules tested against Aldo-keto reductase family 1 member B1 (Bos taurus) (UniProt P16116) (assay: In vitro inhibitory activity against Aldose reductase 2 obtained from calf lenses at a concentration of 82 uM).
In short: (§1)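 Calf lens ALR2 purified by DE52, Orange Matrex affinity and Sephadex G75 chromatography. Inhibitor in DMSO (1% final) added to a 37 °C reaction with 4.7 mM D,L-glyceraldehyde and 0.11 mM NADPH in 0.25 M sodium phosphate pH 6.8 containing 0.38 M ammonium sulfate. Activity followed as absorbance change at 340 nm, corrected with a blank lacking substrate.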

inhibition [%]	Compound
36	Nc1cc(-c2ccccc2)nn(CC(=O)O)c1=O

What follows are molecules tested against Aldo-keto reductase family 1 member B1 (Bos taurus) (UniProt P16116) (assay: In vitro inhibitory activity against Aldose reductase 2 obtained from calf lenses at a concentration of 142 uM).
In short: as §1

inhibition [%]	Compound
27	CC(=O)c1c(-c2ccccc2)nn(CCC(=O)O)c(=O)c1N

These molecules were tested against T1, Aldo-keto reductase family 1 member B1 (assay: In vitro inhibitory activity against aldose reductase (ALR2) obtained from calf lenses).
In short: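 ALR2 purified from calf lens: homogenate in pH 7 phosphate buffer with 5 mM DTT, then DE52 ion exchange, Orange Matrex affinity and Sephadex G75. Assay at 37 °C, 4.7 mM D,L-glyceraldehyde, 0.11 mM NADPH, 0.25 M sodium phosphate pH 6.8 with 0.38 M ammonium sulfate, 1% DMSO. NADPH oxidation read at 340 nm against a substrate-free blank.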

IC50 [µM]	Compound
107	Cc1onc2c(=O)n(C/C=C/C(=O)O)nc(-c3ccccc3)c12
154	CC(=O)c1c(-c2ccccc2)nn(CC(=O)O)c(=O)c1N
210	CC(=O)c1c(C)nn(CC(=O)O)c(=O)c1N

What follows are molecules tested against Aldo-keto reductase family 1 member B1 (Bos taurus) (UniProt P16116) (assay: In vitro inhibitory activity against Aldose reductase 2 obtained from calf lenses at a concentration of 16 uM).
In short: as §1

inhibition [%]	Compound
12	CC(=O)c1c(-c2ccccc2)nn(CC(=O)O)c(=O)c1Nc1ccccc1

These molecules were tested against Aldo-keto reductase family 1 member B1 (Bos taurus) (UniProt P16116) (assay: In vitro inhibitory activity against Aldose reductase 2 obtained from calf lenses at a concentration of 94 uM).
In short: as §1

inhibition [%]	Compound
27	CC(=O)c1c(-c2ccccc2)nn(CC(=O)O)c(=O)c1Nc1ccc(Cl)cc1

These molecules were tested against Aldo-keto reductase family 1 member B1 (Bos taurus) (UniProt P16116) (assay: In vitro inhibitory activity against Aldose reductase 2 obtained from calf lenses at a concentration of 190 uM).
In short: as §1

inhibition [%]	Compound
28	Cc1nn(CCC(=O)O)c(=O)c2noc(C)c12
